ChEMBL document CHEMBL2407008, “Synthesis and biological evaluation of a new series of highly functionalized 7'-homo-anhydrovinblastine derivatives” (J Med Chem, 2013)
pIC50: −log10 of the molar value. Active and inactive are the calls of the source. No cut-off for these calls is given here.

Assays:
[1] = Inhibition of sheep brain tubulin polymerization by UV spectrophotometric analysis; set-up: species or system Ovis aries
Summary of the method: (§1)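 Sheep brain tubulin was mixed with compound in DMSO at 0 °C, then warmed to 37 °C. Assembly was followed as optical density at 350 nm. Maximum assembly rate was compared with a drug-free sample, and IC50 was derived from several concentrations. Vinorelbine IC50 was measured the same day on the same tubulin preparation.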

HUVEC = assay: Cytotoxicity against HUVEC after 72 hrs by resazurin assay; assay type: cell-based; conditions: Homo sapiens
Summary of the method: (§2)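 Cells were seeded at 2.5 × 10^3/well, cultured 24 h, then given compound in DMSO (<0.1%) at several concentrations for 72 h. Media: RPMI 1640/10% FCS for K562 and HCT116; DMEM/10% FCS for U87-MG; EGM2 with growth factors and 2% FCS for HUVEC. Resazurin was added for 1.5 h and fluorescence read (ex 560/em 590 nm). IC50 is the 50% fluorescence drop versus untreated cells. Run in triplicate.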

HCT-116 = assay: Cytotoxicity against human HCT116 cells after 72 hrs by resazurin assay; assay type: functional, cell-based; conditions: HCT-116, 72 h; summary of the method: as §2
K562 [2] = assay: Cytotoxicity against human K562 cells after 72 hrs by resazurin assay; assay type: functional, cell-based; conditions: K562, 72 h; summary of the method: as §2
[3] = Cytotoxicity against human U87MG cells after 72 hrs by resazurin assay; assay type: functional, cell-based, U-87MG ATCC; conditions: U-87 MG; summary of the method: as §2
[4] = Cell cycle arrest in human U87MG cells assessed as accumulation at G2/M phase at >5 nM after 24 hrs by propidium iodide staining-based flow cytometric analysis; assay type: functional; conditions: U-87MG ATCC
Summary of the method: (§3)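 U87-MG glioblastoma cells grown in DMEM with 10% FCS and L-glutamine, 37 °C, 5% CO2. Exponentially growing cells were treated for 24 h at two concentrations, or with DMSO. Cells were harvested, dissociated, PBS-washed, fixed in cold 70% ethanol and kept at −20 °C overnight. Staining used propidium iodide with RNase for 30 min, followed by flow-cytometric cell-cycle profiling.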

K562 [5] = assay: Cell cycle arrest in human K562 cells assessed as accumulation at G2/M phase at 10 nM after 24 hrs by propidium iodide staining-based flow cytometric analysis; assay type: functional
Summary of the method: (§4)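 K562 cells grown in RPMI 1640 with 10% FCS and 1% glutamine, 37 °C, 5% CO2. Exponentially growing cells were exposed for 24 h to compound at two concentrations, or to DMSO. Cells were then harvested, PBS-washed, fixed in cold 70% ethanol (30 min, +4 °C) and held at −20 °C overnight. DNA was stained with propidium iodide plus RNase for 30 min, and the profile was read by flow cytometry.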

K562 [6] = assay: Cell cycle arrest in human K562 cells assessed as accumulation at G2/M phase at >10 nM after 24 hrs by propidium iodide staining-based flow cytometric analysis; assay type: functional; summary of the method: as §4
[7] = Cell cycle arrest in human U87MG cells assessed as accumulation at G2/M phase at 5 nM after 24 hrs by propidium iodide staining-based flow cytometric analysis; assay type: functional; conditions: U-87MG ATCC; summary of the method: as §3
Ovis aries = organism: Ovis aries; assay: Ratio of compound IC50 to vinorelbine IC50 for sheep brain tubulin polymerization; summary of the method: as §1
K562 [8] = assay: Cell cycle arrest in human K562 cells assessed as accumulation at G2/M phase at 50 nM after 24 hrs by propidium iodide staining-based flow cytometric analysis; assay type: functional; summary of the method: as §4
[9] = Cell cycle arrest in human U87MG cells assessed as accumulation at G2/M phase at 50 nM after 24 hrs by propidium iodide staining-based flow cytometric analysis; assay type: functional; conditions: U-87MG ATCC; summary of the method: as §3
[10] = Cell cycle arrest in human U87MG cells assessed as accumulation at G2/M phase at >50 nM after 24 hrs by propidium iodide staining-based flow cytometric analysis; assay type: functional; conditions: U-87MG ATCC; summary of the method: as §3
K562 [11] = assay: Cell cycle arrest in human K562 cells assessed as accumulation at G2/M phase at >50 nM after 24 hrs by propidium iodide staining-based flow cytometric analysis; assay type: functional; summary of the method: as §4

Row | pIC50 [1] | Compound | pIC50 (HUVEC) | pIC50 (HCT-116) | pIC50 (K562 [2]) | pIC50 [3] | also measured
1 | 5.43 | C=CCNC(=O)/C1=C(\C(=O)OC)Cc2c([nH]c3ccccc23)[C@@](C(=O)OC)(c2cc3c(cc2OC)N(C)[C@H]2[C@@](O)(C(=O)OC)[C@H](OC(C)=O)[C@]4(CC)C=CCN5CC[C@]32[C@@H]54)C[C@@H]2C=C(CC)CN1C2 | 5.70 | 5.74 | 6.00 | 5.52 | –
2 | 5.07 | CCC1=C[C@@H]2CN(C1)[C@H](C(=O)OC)[C@H](C(=O)OC)Cc1c([nH]c3ccccc13)[C@@](C(=O)OC)(c1cc3c(cc1OC)N(C)[C@H]1[C@@](O)(C(=O)OC)[C@H](OC(C)=O)[C@]4(CC)C=CCN5CC[C@]31[C@@H]54)C2 | 8.60 | 8.22 | 8.30 | 8.82 | Activity [4]: Active; Activity (K562 [5]): Active; Activity (K562 [6]): Active; Activity [7]: Active
3 | 5.80 | CCC1=C[C@@H]2CN(C1)/C(C(=O)NC(C)C)=C(/C(=O)OC)Cc1c([nH]c3ccccc13)[C@@](C(=O)OC)(c1cc3c(cc1OC)N(C)[C@H]1[C@@](O)(C(=O)OC)[C@H](OC(C)=O)[C@]4(CC)C=CCN5CC[C@]31[C@@H]54)C2 | 6.15 | 5.60 | 5.82 | 6.46 | Ratio IC50 (Ovis aries): 2
4 | 5.96 | CCC1=C[C@@H]2CN(C1)[C@H](C(=O)NC(C)(C)C)[C@H](C(=O)OC)Cc1c([nH]c3ccccc13)[C@@](C(=O)OC)(c1cc3c(cc1OC)N(C)[C@H]1[C@@](O)(C(=O)OC)[C@H](OC(C)=O)[C@]4(CC)C=CCN5CC[C@]31[C@@H]54)C2 | 7.15 | 6.52 | 6.60 | 7.10 | Ratio IC50 (Ovis aries): 1.7
5 | < 4.00 | CCC1=C[C@@H]2CN(/C=C(/C(=O)OCc3ccccc3)Cc3c([nH]c4ccccc34)[C@@](C(=O)OC)(c3cc4c(cc3OC)N(C)[C@H]3[C@@](O)(C(=O)OC)[C@H](OC(C)=O)[C@]5(CC)C=CCN6CC[C@]43[C@@H]65)C2)C1 | – | – | – | – | –
6 | 4.98 | CCC1=C[C@@H]2CN(C1)/C(C(=O)NCc1ccccc1)=C(/C(=O)OC)Cc1c([nH]c3ccccc13)[C@@](C(=O)OC)(c1cc3c(cc1OC)N(C)[C@H]1[C@@](O)(C(=O)OC)[C@H](OC(C)=O)[C@]4(CC)C=CCN5CC[C@]31[C@@H]54)C2 | 7.40 | 6.60 | 7.10 | 8.00 | –
7 | < 4.00 | CCOC(=O)[C@@H]1Cc2c([nH]c3ccccc23)[C@@](C(=O)OC)(c2cc3c(cc2OC)N(C)[C@H]2[C@@](O)(C(=O)OC)[C@H](OC(C)=O)[C@]4(CC)C=CCN5CC[C@]32[C@@H]54)C[C@@H]2C=C(CC)CN(C2)C1 | – | – | – | – | –
8 | 5.57 | CCC1=C[C@@H]2CN(C1)[C@H](C(=O)NCc1ccccc1)[C@H](C(=O)OC)Cc1c([nH]c3ccccc13)[C@@](C(=O)OC)(c1cc3c(cc1OC)N(C)[C@H]1[C@@](O)(C(=O)OC)[C@H](OC(C)=O)[C@]4(CC)C=CCN5CC[C@]31[C@@H]54)C2 | 7.22 | 6.70 | 7.12 | 7.15 | –
9 | 5.22 | CCC1=C[C@@H]2CN(C1)/C(C(=O)OC)=C(/C(=O)OC)Cc1c([nH]c3ccccc13)[C@@](C(=O)OC)(c1cc3c(cc1OC)N(C)[C@H]1[C@@](O)(C(=O)OC)[C@H](OC(C)=O)[C@]4(CC)C=CCN5CC[C@]31[C@@H]54)C2 | 7.00 | 6.30 | 6.00 | 6.15 | –
10 | 4.98 | CCC1=C[C@@H]2CN(C1)/C(C(=O)NC(C)(C)C)=C(/C(=O)OC)Cc1c([nH]c3ccccc13)[C@@](C(=O)OC)(c1cc3c(cc1OC)N(C)[C@H]1[C@@](O)(C(=O)OC)[C@H](OC(C)=O)[C@]4(CC)C=CCN5CC[C@]31[C@@H]54)C2 | 7.60 | 7.22 | 7.30 | 7.60 | –
11 | 5.68 | CC[C@]1(O)C[C@@H]2CN(CCc3c([nH]c4ccccc34)[C@@](C(=O)OC)(c3cc4c(cc3OC)N(C)[C@H]3[C@@](O)(C(=O)OC)[C@H](OC(C)=O)[C@]5(CC)C=CCN6CC[C@]43[C@@H]65)C2)C1 [VINBLASTINE] | 9.10 | 8.46 | 8.15 | 9.00 | –
12 | < 4.00 | CCC1=C[C@@H]2CN(C1)C[C@H](C(=O)OCc1ccccc1)Cc1c([nH]c3ccccc13)[C@@](C(=O)OC)(c1cc3c(cc1OC)N(C)[C@H]1[C@@](O)(C(=O)OC)[C@H](OC(C)=O)[C@]4(CC)C=CCN5CC[C@]31[C@@H]54)C2 | – | – | – | – | –
13 | 5.60 | CCC1=C[C@@H]2CN(C1)C[C@H](C(=O)OC)Cc1c([nH]c3ccccc13)[C@@](C(=O)OC)(c1cc3c(cc1OC)N(C)[C@H]1[C@@](O)(C(=O)OC)[C@H](OC(C)=O)[C@]4(CC)C=CCN5CC[C@]31[C@@H]54)C2 | 8.10 | 7.74 | 7.82 | 8.15 | Activity (K562 [8]): Active; Activity [9]: Active; Activity [10]: Active; Activity (K562 [11]): Active
14 | 4.74 | CCC1=C[C@@H]2CN(/C=C(/C(=O)OC)Cc3c([nH]c4ccccc34)[C@@](C(=O)OC)(c3cc4c(cc3OC)N(C)[C@H]3[C@@](O)(C(=O)OC)[C@H](OC(C)=O)[C@]5(CC)C=CCN6CC[C@]43[C@@H]65)C2)C1 | 6.60 | 6.30 | 6.30 | 6.15 | –
15 | < 4.00 | CCOC(=O)/C1=C/N2CC(CC)=C[C@H](C2)C[C@](C(=O)OC)(c2cc3c(cc2OC)N(C)[C@H]2[C@@](O)(C(=O)OC)[C@H](OC(C)=O)[C@]4(CC)C=CCN5CC[C@]32[C@@H]54)c2[nH]c3ccccc3c2C1 | – | – | – | – | –
16 | 6.30 | CCC1=C[C@@H]2CN(C1)[C@H](C(=O)NC(C)C)[C@H](C(=O)OC)Cc1c([nH]c3ccccc13)[C@@](C(=O)OC)(c1cc3c(cc1OC)N(C)[C@H]1[C@@](O)(C(=O)OC)[C@H](OC(C)=O)[C@]4(CC)C=CCN5CC[C@]31[C@@H]54)C2 | 6.82 | 7.00 | 7.22 | 7.70 | Ratio IC50 (Ovis aries): 0.6
17 | 5.31 | C=CCNC(=O)[C@@H]1[C@H](C(=O)OC)Cc2c([nH]c3ccccc23)[C@@](C(=O)OC)(c2cc3c(cc2OC)N(C)[C@H]2[C@@](O)(C(=O)OC)[C@H](OC(C)=O)[C@]4(CC)C=CCN5CC[C@]32[C@@H]54)C[C@@H]2C=C(CC)CN1C2 | 7.60 | 7.35 | 7.30 | 8.00 | –
18 | 6.15 | CCC1=C[C@@H]2CN(C1)Cc1c([nH]c3ccccc13)[C@@](C(=O)OC)(c1cc3c(cc1OC)N(C)[C@H]1[C@@](O)(C(=O)OC)[C@H](OC(C)=O)[C@]4(CC)C=CCN5CC[C@]31[C@@H]54)C2 [VINORELBINE] | 8.70 | 7.46 | 7.70 | 8.70 | –
